Screening results from PubChem BioAssay.
The list is not random: actives were taken first. Their share in the collection is about 2.6%.
SENP8 block-1: blocks the human protease SENP8; Q96LD8; purified SENP8, Z-RLRGG-aminoluciferin cleavage, luminescence; inhibition, % at 10 µM; actives 1.2% (n = 330,000); in the data active = inhibition above about 50%
Target sequence (Q96LD8 whole entry, looked up): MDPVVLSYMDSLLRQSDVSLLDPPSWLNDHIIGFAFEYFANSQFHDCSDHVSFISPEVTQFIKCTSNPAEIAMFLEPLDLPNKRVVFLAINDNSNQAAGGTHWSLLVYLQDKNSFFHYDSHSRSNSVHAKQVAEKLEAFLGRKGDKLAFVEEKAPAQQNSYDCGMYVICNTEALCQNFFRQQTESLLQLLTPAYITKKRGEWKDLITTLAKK
SENP1 inh: SENP1 (human) catalytic domain inhibition. Q9P0U3. recombinant SENP1 catalytic domain, CyPet-SUMO1-YPet FRET cleavage. inhibition, % at 10 µM. actives 0.21% (n = 360,000). AID 624204;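 active = inhibition at least 30% at 10 µM, raw YFP signal under a set limit, fluorescence ratio 0.5 to 1.5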
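Controls: no-enzyme wells low, DMSO-plus-enzyme wells high control. Test system: human recombinant His6-tagged SENP1 catalytic domain enzyme. Reagent: SFCypet-SUMO1-SFYpet FRET protein substrate, 25 nM final. Doses: one dose per compound, 10 µM, 0.5% DMSO. Detection: FRET, CFP and YFP emission. Timing: 50 min reaction at room temperature.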
SENP7 inh: inhibitors of human SENP7 protease | Q9BQF6 | AID 434973 | actives 1.5% (n = 330,000) | recombinant SENP7, Z-RLRGG-aminoluciferin luminescence, 40 min | inhibition, % at 5 µM;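 active = inhibition above about 50% at the single test dose, limit read from the data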
Target sequence (Q9BQF6 706-1050 limits assumed): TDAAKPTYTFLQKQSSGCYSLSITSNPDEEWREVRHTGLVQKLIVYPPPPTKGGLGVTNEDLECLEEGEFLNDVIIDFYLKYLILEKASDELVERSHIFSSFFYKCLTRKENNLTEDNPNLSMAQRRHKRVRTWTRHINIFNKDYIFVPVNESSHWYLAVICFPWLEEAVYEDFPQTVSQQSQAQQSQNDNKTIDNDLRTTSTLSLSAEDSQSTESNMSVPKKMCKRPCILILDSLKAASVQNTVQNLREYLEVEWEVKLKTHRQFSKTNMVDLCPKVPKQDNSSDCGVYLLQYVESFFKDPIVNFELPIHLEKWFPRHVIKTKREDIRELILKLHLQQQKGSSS
SENP8 block-2: inhibitors of human SENP8 protease; Q96LD8; recombinant SENP8, Nedd8 substrate fluorescence; inhibition, % at 20 µM; actives 0.64% (n = 360,000); in the data active = inhibition mostly above about 40%, no sharp cut-off; inactive = mostly below about 27%
SENP6 block: inhibitors of human SENP6 protease | Q9GZR1 | Recombinant SENP6 catalytic domain, aminoluciferin luminescence | inhibition, % at 10 µM | actives 1.8% (n = 330,000);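 active = inhibition above about 50% at the single tested dose, limit read from the data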
Platelet DG rel: modulates dense granule release in human platelets | AID 1663 | actives 0.22% (n = 300,000) | human platelet-rich plasma, SFLLRN dense granule ATP release, luminescence | inhibition, %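 (compounds screened at 7.5 µM in platelet-rich plasma)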;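 active = mean replicate score, as percent of positive control, at or above 50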
SENP8 confirm: human SENP8 inhibition, confirmed | shares compounds with SENP7 inh | actives 40% (n = 6,200) | inhibition, % at 12.5 µM | Recombinant SENP8, Z-RLRGG-aminoluciferin luminescence, 60 min | AID 488912;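 active = mean inhibition across replicates above about 50%, limit read from the data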
SENP6 confirm: human SENP6 inhibition, confirmed; AID 488915; recombinant SENP6, Z-RLRGG-aminoluciferin luminescence; actives 58% (n = 6,200); inhibition, % at 12.5 µM; shares compounds with SENP7 inh
SENP7 confirm: human SENP7 inhibition, confirmed; actives 69% (n = 6,200); inhibition, % at 12.5 µM; recombinant SENP7, Z-RLRGG-aminoluciferin luminescence, 40 min; AID 488917; shares compounds with SENP7 inh
Casp3 select: inhibits human caspase-3 in SENP selectivity test; shares compounds with SENP7 inh; purified caspase-3, Z-DEVD-aminoluciferin luminescence, 60 min; inhibition, % at 12.5 µM; actives 60% (n = 6,200); AID 488918;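 active = mean inhibition above about 50%, limit read from the data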
Luc interf: counter-screen for SENP inhibitors: luminescence interference; Pre-incubated SENP8/Z-RLRGG-aminoluciferin, luciferase luminescence interference; shares compounds with SENP7 inh; actives 39% (n = 6,200); inhibition, % at 12.5 µM;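 active = mean inhibition above about 50% when retested at one dose, limit read from the data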
Each line names hits and unclear results; the compound was inactive in the other large screens (follow-up assays come after a bar, where shown).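 The calls were made as follows, unless noted: active = mean inhibition above about 50% in the one-dose retest (limit read from the data); inactive = the rest.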

Oc1ccc(C=Nc2cccc3ncccc23)c(O)c1	SENP6 block 91.2 | SENP8 confirm inactive | SENP6 confirm inactive | SENP7 confirm inactive | Casp3 select inactive | Luc interf inactive
Cc1nc2nc(-c3ccccc3)cc(=O)n2[nH]1	SENP7 inh 55.3 | SENP8 confirm 56.7 | SENP6 confirm 51.5 | SENP7 confirm 83.5 | Casp3 select 85.4 | Luc interf 65.6
O=C(OCc1nc2ccccc2s1)c1ccccc1O	SENP8 block-1 85, SENP7 inh 86, SENP6 block 92 | SENP8 confirm 89 | SENP6 confirm 90 | SENP7 confirm 98 | Casp3 select 83 | Luc interf 74
CCOc1ccc(N=Cc2c(C)[nH]n(-c3nc4ccccc4[nH]3)c2=O)cc1	SENP8 block-1 80, SENP7 inh 85, SENP6 block 94 | SENP8 confirm inactive | SENP6 confirm inactive | SENP7 confirm 50 | Casp3 select 75 | Luc interf 69
CNS(=O)(=O)c1ccc(NC(=O)c2csc(C)c2)cc1	none
O=[N+]([O-])c1ccc(O)c(/C=N/n2c(CO)nc3ccccc32)c1	none
NC(=O)c1c(NC(=O)c2ccccc2)sc2c1CCC2	SENP6 block 57.2 | SENP8 confirm inactive | SENP6 confirm inactive | SENP7 confirm 83.0 | Casp3 select inactive | Luc interf inactive
O=C(N/N=C/c1cc(O)ccc1[N+](=O)[O-])c1ccc2c(c1)OCCO2	none
CC(=O)Oc1oc(-c2ccccc2)nc1C=Nc1ccccc1	none
Cc1ccccc1C1=NC(c2ccc(F)cc2F)ON1 (centres undefined)	SENP6 block 66 | SENP8 confirm inactive | SENP6 confirm inactive | SENP7 confirm inactive | Casp3 select inactive | Luc interf inactive
Cc1ccc(C(=O)Nc2ccc3nccnc3c2)cc1	SENP8 block-1 51.2, SENP7 inh 73.0, SENP6 block 67.4 | SENP8 confirm 56.3 | SENP6 confirm 54.9 | SENP7 confirm 87.2 | Casp3 select 82.8 | Luc interf inactive
N/C(=N\OC(=O)c1cccc(Br)c1)c1ccccc1	SENP8 block-1 67.3, SENP7 inh 86.0, SENP6 block 71.6 | SENP8 confirm 67.1 | SENP6 confirm 73.2 | SENP7 confirm 97.2 | Casp3 select 81.7 | Luc interf inactive
Cc1cc(S(=O)(=O)Nc2ccc(C(=O)NCCCn3ccnc3)cc2)ccc1F	none
NC(=O)c1c(NC(=O)c2ccccc2)sc2c1CCc1ccccc1-2	SENP7 inh 63.8 | SENP8 confirm inactive | SENP6 confirm inactive | SENP7 confirm inactive | Casp3 select inactive | Luc interf inactive
N#Cc1ccc(S(=O)(=O)N2CCCCC2c2cc(C(=O)Nc3cccc4c3CCCC4)no2)cc1 (centres undefined)	none (no result: SENP8 block-1, SENP7 inh, SENP6 block, Platelet DG rel)
Cc1ccccc1C(=O)O/N=C(\N)c1ccc([N+](=O)[O-])cc1	none
Cc1cc(C)c(NC(=O)COC(=O)c2ccc([N+](=O)[O-])s2)c(C)c1	none
CC(=O)N(C)c1ccc(C=C2C=Cc3ccccc32)cc1	none (no result: SENP8 block-1, SENP7 inh, SENP6 block, Platelet DG rel)
CS(=O)(=O)Nc1ccc(N2CCN(c3ccc(C(F)(F)F)cn3)CC2)nc1	none
O=C(Nc1sc2c(c1C(=O)O)CCC2)c1cccc(Cl)c1	SENP8 block-1 95.1, SENP7 inh 68.1, SENP6 block 97.0 | SENP8 confirm 96.2 | SENP6 confirm 98.6 | SENP7 confirm 102.4 | Casp3 select 94.8 | Luc interf 97.5
c1ccc(-c2nc(-c3ccccn3)nc(-c3ccccn3)n2)nc1	none
Cc1nc(C(=O)NC2CCOCC2)sc1C1(C)CC(c2ccccc2)=NO1 (centres undefined)	none
CCc1ccccc1NC(=O)C1CCN(S(=O)(=O)c2ccc(N3CCCC3=O)cc2)CC1	none (no result: SENP8 block-1, SENP7 inh, SENP6 block, Platelet DG rel)
O=C(Oc1ccc(-c2cnc3ccccc3n2)cc1)c1cc([N+](=O)[O-])ccc1Cl	SENP7 inh 78 | SENP8 confirm inactive | SENP6 confirm inactive | SENP7 confirm inactive | Casp3 select inactive | Luc interf inactive
O=C(Nc1ccc2c(c1)OCCO2)c1cccnc1	none
N#Cc1c(N2CCCC2)nc(N)c2c(N)nc(N3CCCC3)cc12	SENP8 block-1 97, SENP7 inh 97, SENP6 block 97 | SENP8 confirm 98 | SENP6 confirm 98 | SENP7 confirm 97 | Casp3 select 97 | Luc interf inactive
NC(=O)c1cccc(-c2noc(-c3ccccc3F)n2)c1	SENP8 block-1 55.6, SENP7 inh 57.3, SENP6 block 74.0 (no result: Platelet DG rel) | SENP8 confirm inactive | SENP6 confirm 51.5 | SENP7 confirm 81.2 | Casp3 select 66.5 | Luc interf inactive
COc1cccc(Oc2c(C)oc3c(CN4CCOCC4)c(O)ccc3c2=O)c1	none (no result: SENP8 block-1, SENP7 inh, SENP6 block, Platelet DG rel)
O=C(Oc1ccc2ccccc2c1)c1ccccc1	SENP8 block-1 71, SENP6 block 83 | SENP8 confirm 74 | SENP6 confirm 86 | SENP7 confirm 95 | Casp3 select 66 | Luc interf 70
CCCCc1c(O)nc(SCC(=O)Nc2ccc(OC)cc2)n(-c2ccc(C)c(C)c2)c1=O	none (no result: SENP8 block-1, SENP7 inh, SENP6 block, Platelet DG rel)
Cc1cc(N2CCOCC2)nc2ccc(NC(=S)N3CCCCC3C)cc12 (centres undefined)	SENP6 block 55 | SENP8 confirm inactive | SENP6 confirm inactive | SENP7 confirm inactive | Casp3 select inactive | Luc interf inactive
O=C(O)c1cccc(N/N=C/c2cccs2)c1	SENP8 block-1 97, SENP7 inh 100, SENP6 block 100 | SENP8 confirm 100 | SENP6 confirm 100 | SENP7 confirm 104 | Casp3 select 98 | Luc interf 99
O=C(CN1C(=O)NC2(CCCc3ccccc32)C1=O)NCCc1ccc(F)cc1 (centres undefined)	none (no result: Platelet DG rel)
COc1ccc(C2=NN3C(C2)c2ccccc2OC32C(=O)N(C)c3ccccc32)cc1 (centres undefined)	SENP8 block-1 79, SENP7 inh 80, SENP6 block 91 | SENP8 confirm inactive | SENP6 confirm inactive | SENP7 confirm inactive | Casp3 select inactive | Luc interf inactive
COC(=O)c1cccc(-c2noc(-c3ccccc3F)n2)c1	SENP7 inh 81.4, SENP6 block 64.3 (no result: Platelet DG rel) | SENP8 confirm inactive | SENP6 confirm inactive | SENP7 confirm 65.8 | Casp3 select 56.5 | Luc interf inactive
